Assay results from ChEMBL document CHEMBL4513216, “Probing the Open Global Health Chemical Diversity Library for Multistage-Active Starting Points for Next-Generation Antimalarials” (ACS Infect Dis, 2020).

Assay: Toxicity liver stage against HepG2, at 10uM
Assay type: cell-based
Set-up: test concentration 10 uM, cell line HepG2-A16-CD81EGFP
Conditions: human, HepG2-A16-CD81EGFP cells; read-out: INHIBITION
Summary of the method: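 Uninfected HepG2-A16-CD81EGFP cells, 3 × 10^3 per well, 1536-well, plated on prespotted compound at 10 μM final, parasite-free screening media added to match infected plates; puromycin 10 μM positive, DMSO 0.5% negative; run in parallel with 48 h PbLuc assay at 37 °C, 5% CO2; viability by CellTiter-Glo luminescence, normalized to controls.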

SMILES	cytotoxicity at 10 µM [%]
Cc1cc(CNC(=O)C2CCC(=O)N(Cc3ccccc3F)C2)on1 (centres undefined)	-5.26
CCCN(CCC)c1nc(N)nc(-c2cc(Cl)ccc2OC)n1	7.43
CC(C)Cn1nc2ccc(S(=O)(=O)N3CCC(C)CC3)cn2c1=O	1.67
Cc1csc(C(=O)N2CCC(S(C)(=O)=O)CC2)c1	2.7
O=C(C1CCCO1)N1CCc2nnc(Cn3cccc3)n2CC1 (centres undefined)	13.9
c1ccc(CN2CCC3(COCc4cnc(NCC5CC5)nc43)C2)cc1 (centres undefined)	12.5
CCN1CC2(CC1=O)CN(Cc1ccoc1)CCN(C(=O)C(C)C)C2 (centres undefined)	9.14
CCOc1cc(=O)n2c(c1C(=O)OCc1cccc(C)c1)CCCC2	-15.1
Nc1nc(N2CCCCCC2)ncc1C(=O)NCc1ccc(F)c(Cl)c1	-0.585
O=C(c1ccco1)N1CCOCC2(C1)CN(c1ccccc1)C(=O)CO2 (centres undefined)	-10.1
Cc1nn(C)c(C)c1CN(C)C(=O)c1cc(NC(=O)C2CC2)n(C)n1	3.38
COc1ccc(OC)c(C(C)Nc2nc3c(C)nn(C)c3c(=O)n2C)c1 (centres undefined)	-15
CN1C[C@H](c2ccccc2)[C@H]2CN(C(=O)Cc3cccc(O)c3)CC[C@H]21	4.98
Cc1cccc(CN2CCCC(c3nccs3)C2)n1 (centres undefined)	8.38
CSCC[C@H]1CN2CCC[C@H]2CN1Cc1coc2ccc(C)cc2c1=O	-1.04
Cc1nccc(C2CCCCN2Cc2cccc(F)c2)n1 (centres undefined)	-11.6
COc1cc(Cl)c(NC(=O)c2cc3c([nH]c2=O)CCCC3=O)cc1OC	-5.21
COCc1c(Br)cccc1NC(=O)N(C)CCO	-9.95
O=S(=O)(c1ccccc1N1CC(n2cccn2)C1)C(F)(F)F	6.68
CC(C)OCCC1CCCCN1S(N)(=O)=O (centres undefined)	7.36
CC(=O)N1CCN(CCNC(=O)NC(C)Cn2ccnc2)CC1 (centres undefined)	5.74
CCN(Cc1cnn(C)c1)S(=O)(=O)c1ccc(NC(C)=O)cc1	3.59

SMILES	cytotoxicity at 10 µM [%]
Cn1ccc(C(=O)Nc2nnc(-c3ccccn3)[nH]2)cc1=O	6.69
O=C(NCCCN1CCOCC1)c1ccnc(OCc2ccccc2)c1	-21.4
COc1ccc(NC(=O)c2ccco2)c(N2CCN(C(C)=O)CC2)n1	-10.2
COc1ncnc(N(C)C)c1NC(=O)Cc1cc(F)ccc1F	-2.67
CCC(CC)C(CNC(=O)Nc1ccc(OC)cc1)N1CCOCC1 (centres undefined)	-2.86
O=C(Nc1cc(-c2ccccc2)on1)N1CCN(CCO)CC1	3.3
CCN(CCc1nccs1)C(=O)c1sccc1C	-0.682
Cc1cn2nc(N3CCCC3C(=O)N3CCSCC3)sc2n1 (centres undefined)	10.9
O=C(COCc1ccccc1)Nc1ccccn1	-27.7
CCOCc1ccc(NC(=O)N2CCCC2c2nncn2C)cc1 (centres undefined)	6.53
Cc1nn(C)c(C)c1C(=O)N1CCN(c2ccncc2Cl)CC1	-2.25
O=S(=O)(Nc1ccon1)c1cc(Cl)cc2c1OCC2	5.81
CC(C)Oc1ncccc1CNC(=O)NC(C)c1cccs1 (centres undefined)	-2.3
Cc1ncsc1C(=O)N1CC(C)Sc2ccccc21 (centres undefined)	-0.663
CCn1cc(NC(=O)NCC2(N3CCOCC3)CCSC2)cn1 (centres undefined)	-17.1
Cc1ccccc1C(=O)NCc1ccc(N2CCNC(=O)C2)c(F)c1	-13.8
CCOc1cc(CN(C)CCOC)ccc1OC(F)F	-13.7
O=C(c1cocn1)N1C[C@@H]2COC[C@]2(COc2cccnc2)C1	-107
Cn1cccc1C(=O)N1C[C@@H]2C[C@@H](c3nnc(C4CC4)o3)O[C@@H]2C1	-112
COCCNC(=O)[C@@H]1CN(c2ncccn2)C[C@H]2OCC[C@H]21	-68.4
CCCS(=O)(=O)NC1CCc2c(ccc(=O)n2CC2CC2)C1 (centres undefined)	-67.3
O=C1CC2(CCN(Cc3ccoc3)C2)CN1c1cncnc1 (centres undefined)	-69.4

SMILES	cytotoxicity at 10 µM [%]
Cc1ccc(S(=O)(=O)N2CCC3(CC(C(=O)NCC4CC4)=NO3)C2)cc1 (centres undefined)	4.35
CN(Cc1nc(-c2cccs2)no1)Cc1nc2c(s1)CCCC2	3.01
Cc1nc(CCN(C)C(=O)CCNC(=O)c2ccccc2F)no1	6.35
COc1cccc(N2CCC(N3CCOC(C(F)(F)F)C3)CC2)c1 (centres undefined)	-1.71
CCc1noc(CN(C)C(=O)C2COc3ccccc3C2)n1 (centres undefined)	1.3
CN(CCc1cn[nH]c1)C(=O)C(c1ccc(F)cc1)N(C)C (centres undefined)	-19.5
Cc1cc(NCCS(C)(=O)=O)n2nc(C)cc2n1	-14
O=C(NCCn1ccnc1C1CCOC1)c1cccnc1 (centres undefined)	-0.757
NCC1Cc2cc(-c3nccc(N4CCC(O)CC4)n3)cc(Cl)c2O1 (centres undefined)	-4.33
Cc1nc(O)cc(C2CCN(C(=O)CN(C)c3ccccc3)CC2)n1	8.92
Cc1ccc(F)cc1S(=O)(=O)N1C[C@@H](C)[C@@](C)(O)C1	-0.784
NC(=O)c1ccnc(N2CCCC(CO)(Cc3ccc(F)cc3)C2)c1 (centres undefined)	14.1
COCCN1CCC(CN(Cc2ccncc2)C2CCC2)CC1	-2.33
Cc1cccc(C)c1OC1CN(C(=O)C2CCCN(C(=O)N(C)C)C2)C1 (centres undefined)	-0.545
Cc1cc(C(=O)N[C@H]2CN(CCO)C[C@@H]2C2CC2)sc1C	1.18
O=C(N[C@@H]1CCN(C(=O)c2cc[nH]c2)C[C@H]1O)c1ccccn1	5.89
Cc1cc(C)c2nc(CNCCNS(C)(=O)=O)cc(O)c2c1	0.145
CCCN1CCN(C(=O)c2cc3ccccc3cn2)[C@H]2CS(=O)(=O)C[C@H]21	1.1
CC(C)c1noc(-c2ccc(NCCCC3CCOC3)nc2)n1 (centres undefined)	-7.37
Cc1cc(C(=O)N2CCC3(CC2)CN(CCN(C)C)C(=O)O3)nc(C)n1	2.92
O=c1n(CCn2cccc2)nc(C2CCNCC2)n1Cc1ccccc1	-2.06
Cc1cccc(SC2CCN(C(=O)CCCn3cnnn3)CC2)c1	0.647

SMILES	cytotoxicity at 10 µM [%]
COC(=O)CCCn1ccnc1-c1ccc(OC)c(F)c1F	-2.8
CCC(C)N(Cc1ccncc1)C(=O)CCSC (centres undefined)	-0.146
CCCc1cc(NCCn2cccn2)n2nccc2n1	0.988
Cc1cc(C(=O)N(C)Cc2cnn(C)c2)c(NC(=O)C(C)(C)C)s1	0.254
CC(=O)Nc1ccc(S(=O)(=O)Nc2c(F)cccc2F)cc1	12.6
c1ncn(Cc2nnc(C3CCN(CC4CC4)CC3)n2C2CC2)n1	5.2
COc1cccc(CCC2CCCN(C(=O)c3ccccn3)C2)c1 (centres undefined)	-0.237
CSc1cccc(CNC(=O)C2CC(=O)N(C3CC3)C2)c1 (centres undefined)	-12.3
O=C(NCCCSC1CCCCC1)C1NCCc2[nH]cnc21 (centres undefined)	-0.283
COc1cccc([C@@H]2CCN(Cc3cn(C)c4ccccc34)C[C@H]2O)c1	14.7
Cc1nc(-c2cccc(N3CCC(N[C@@H]4CCOC4)CC3)c2)cs1	-8.16
CN1CCN2CCN(C(=O)c3cc4ncc(CCO)cn4n3)CC2C1 (centres undefined)	6.99
O=C1NCCN(C(=O)c2cn3ccsc3n2)C1c1cccc(F)c1 (centres undefined)	-5.18
O=C(NC[C@@H]1CCCN1)c1cc(COc2cccc(C(F)(F)F)c2)[nH]n1	-8.31
CCOc1ccccc1C(=O)Nn1c(C)cc(C)cc1=O	-10.9
CC(=O)NCCc1cc(N2CCN(C(C)=O)CC2)nc(C2CC2)n1	2.24
CCOc1cc(C)nc(N2CCN(C(=O)c3cn[nH]c3CC)CC2)n1	-2
CCN1CCN(C(C)CNC(=O)Nc2cnn(CC)c2)CC1 (centres undefined)	-12.9
Cc1ccoc1C(=O)NC1CCN(Cc2ccccc2F)CC1	-14.1
CCCc1n[nH]c(C2CN(CCS(=O)(=O)CC)CCO2)n1 (centres undefined)	-5.83
CC(NC(=O)NCCCN(C)S(C)(=O)=O)c1ccc(C#N)cc1 (centres undefined)	-5.77
CC(C(N)=O)N(C)CCCc1cc(-c2ccccc2)no1 (centres undefined)	-5.01

SMILES	cytotoxicity at 10 µM [%]
COc1ccc(COCC(O)CNC(=O)c2cnc(C)cn2)cc1 (centres undefined)	-2
Cc1csc(CNC(=O)NCCc2ccc3c(c2)OCCO3)n1	4.74
COc1ccc(C(C)NCc2c[nH]nc2C)cc1Br (centres undefined)	-5.57
O=C(c1ccoc1)N1CCC2(CCC(=O)N2Cc2ccncc2)CC1	-1
OCCN1CCOC2(CCCN(c3cccc(F)c3)C2)C1 (centres undefined)	2.01
O=C(NCc1cn2c(n1)CN(Cc1ccncc1)CC2)C1CCC1	6.76
Fc1cnc(N2CC[C@@H](N3CCOCC3)[C@@H]2Cc2cccnc2)nc1	11.7
N#Cc1ccc(N2CCC3(CCC(=O)N3Cc3ccncc3)CC2)nc1	-109
COc1cc(N2CC[C@@H](O)[C@@H]2Cc2ccncc2)ncn1	-84.5
O=S(=O)(N1CCCC1)N1C[C@@H](c2cccc(F)c2)[C@@H]2NCCCCC[C@H]21	-25
Cc1nc(CN2CC[C@H]3[C@H]2CCN3c2ncccn2)cs1	-0.603
Cc1ccc(C(=O)N2C[C@H]3CCC[C@@]3(COCc3ccncc3)C2)cn1	6.64
Cc1cccc(CN2Cc3nccn3CC(CN3CCOCC3)C2)c1 (centres undefined)	-75.2
O=C1CC(NCc2cnc(N3CCCC3)nc2)CN1c1ccccc1 (centres undefined)	-4.56
COCC(=O)N1CCCC2(CCN(Cc3cccc(C)n3)C2=O)C1 (centres undefined)	-0.559
CN(C)CC1CN(Cc2ccc3c(c2)OCO3)Cc2nccn2C1 (centres undefined)	-0.362
COCCN1C[C@@H]2[C@@H](OC)CCN(Cc3cccc(C)n3)[C@@H]2C1	-9.41
COCCN1CCc2c(CNC(=O)c3nccn3C)cncc2C1	-107
O=C1CN(C(=O)C2CCC3(CC2)CNC(=O)c2ccccc2O3)CCN1 (centres undefined)	-11.6
CCCN1C[C@@H]2CC[C@H]1CN(C(=O)c1ccc(N(C)CCO)cc1)C2	-6.47
COC(=O)N1C[C@@H]2CC[C@H]1CN(Cc1ccncc1)C2	-10
